{"source": "paper PMC3775155", "about": "(Clinical Drug Investigation, 2013)", "key": {"CYP2E1": {"tested_on": "CYP2E1", "assay": "In vitro CYP inhibition", "assay_type": "in vitro ADME"}, "CYP1A2": {"tested_on": "CYP1A2", "assay": "In vitro CYP inhibition", "assay_type": "in vitro ADME"}, "[1]": {"assay": "Adverse events in the bupropion study", "assay_type": "in vivo, human", "conditions": "monotherapy period, days 1–14, n = 30"}, "CYP2C8": {"tested_on": "CYP2C8", "assay": "In vitro CYP inhibition", "assay_type": "in vitro ADME"}, "[2]": {"conditions": "cited from earlier work"}, "CYP2C19": {"tested_on": "CYP2C19", "assay": "In vitro CYP inhibition", "assay_type": "in vitro ADME"}, "CYP2D6": {"tested_on": "CYP2D6", "assay": "In vitro CYP inhibition", "assay_type": "in vitro ADME"}, "[3]": {"assay_type": "in vivo, human"}, "[4]": {"conditions": "cited from earlier work", "remark": "listed apart in the source"}, "[5]": {"assay_type": "in vivo, human", "remark": "listed apart in the source"}, "CYP3A4/5": {"tested_on": "CYP3A4/5", "assay": "In vitro CYP inhibition", "assay_type": "in vitro ADME"}, "[6]": {"assay_type": "in vivo, human", "summary_of_the_method": "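Open-label, randomized, 1-sequence design in healthy adults aged 18–55 y with BMI 19–30 kg/m2 (N = 36 across two arms). Test compound given as a single 10 mg dose on day 1, then a 14-day washout. The azole antifungal was given at 200 mg once daily on days 15–21, with test compound 10 mg on day 21. EDTA plasma was sampled predose and 1–120 h postdose on days 1 and 21. Analysis used SPE and HPLC. Noncompartmental AUClast, AUC∞ and Cmax were derived. A mixed-effects model (treatment fixed, subject random) was applied, and back-transformed LS-mean ratios with 90% CI are reported.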", "remark": "listed apart in the source"}, "P-glycoprotein (P-gp)": {"biological_target": "P-glycoprotein (P-gp) (Homo sapiens, UniProt P08183)", "sequence (P08183 whole entry)": "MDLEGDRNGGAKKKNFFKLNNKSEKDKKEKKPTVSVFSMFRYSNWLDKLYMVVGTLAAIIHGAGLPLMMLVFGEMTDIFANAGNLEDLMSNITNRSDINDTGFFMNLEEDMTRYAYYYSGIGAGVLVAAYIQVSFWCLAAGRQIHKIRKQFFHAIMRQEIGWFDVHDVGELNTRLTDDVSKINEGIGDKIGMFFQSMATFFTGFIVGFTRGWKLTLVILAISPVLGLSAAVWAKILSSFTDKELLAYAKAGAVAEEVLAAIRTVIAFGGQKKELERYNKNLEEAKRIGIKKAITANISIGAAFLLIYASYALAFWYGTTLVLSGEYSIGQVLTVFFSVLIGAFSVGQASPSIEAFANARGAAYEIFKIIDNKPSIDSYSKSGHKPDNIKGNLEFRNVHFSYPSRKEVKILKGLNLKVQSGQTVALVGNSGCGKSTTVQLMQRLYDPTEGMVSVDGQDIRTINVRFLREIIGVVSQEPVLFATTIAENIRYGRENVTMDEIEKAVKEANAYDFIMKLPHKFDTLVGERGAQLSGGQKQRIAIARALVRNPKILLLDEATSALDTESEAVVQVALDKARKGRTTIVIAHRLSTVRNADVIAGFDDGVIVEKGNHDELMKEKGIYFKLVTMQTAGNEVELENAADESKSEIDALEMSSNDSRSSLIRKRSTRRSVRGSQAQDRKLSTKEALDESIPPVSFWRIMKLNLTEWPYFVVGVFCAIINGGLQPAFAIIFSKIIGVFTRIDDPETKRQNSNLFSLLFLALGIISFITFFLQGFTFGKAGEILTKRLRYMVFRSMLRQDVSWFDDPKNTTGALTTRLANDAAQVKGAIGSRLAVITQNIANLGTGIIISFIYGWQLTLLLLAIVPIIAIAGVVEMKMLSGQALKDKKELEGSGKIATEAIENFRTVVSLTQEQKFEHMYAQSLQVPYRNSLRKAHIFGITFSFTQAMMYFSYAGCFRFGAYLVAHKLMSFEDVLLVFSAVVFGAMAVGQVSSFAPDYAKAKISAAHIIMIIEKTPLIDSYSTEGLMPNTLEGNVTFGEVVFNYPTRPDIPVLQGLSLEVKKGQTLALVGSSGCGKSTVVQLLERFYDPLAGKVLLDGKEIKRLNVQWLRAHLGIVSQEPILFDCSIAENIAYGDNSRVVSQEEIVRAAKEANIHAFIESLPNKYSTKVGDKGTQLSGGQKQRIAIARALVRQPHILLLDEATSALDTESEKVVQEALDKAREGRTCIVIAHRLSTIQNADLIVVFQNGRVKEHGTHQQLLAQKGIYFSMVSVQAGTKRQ", "assay": "In vitro P-gp net efflux ratio", "assay_type": "in vitro ADME", "conditions": "compared with digoxin; unpublished results"}, "CYP2A6": {"tested_on": "CYP2A6", "assay": "In vitro CYP inhibition", "assay_type": "in vitro ADME"}, "[7]": {"assay_type": "in vivo, human", "remark": "listed apart in the source"}, "CYP2B6": {"tested_on": "CYP2B6", "assay": "In vitro CYP inhibition", "assay_type": "in vitro ADME"}, "CYP2C9": {"tested_on": "CYP2C9", "assay": "In vitro CYP inhibition", "assay_type": "in vitro ADME"}, "[8]": {"assay_type": "in vivo, human", "summary_of_the_method": "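Open-label, randomized, 1-sequence design in healthy adults aged 18–55 y with BMI 19–30 kg/m2 (N = 36 across two arms). Test compound given as a single 10 mg dose on day 1, then a 14-day washout. The azole antifungal (CYP3A/P-gp inhibitor) was given at 400 mg once daily on days 15–21, with test compound 10 mg on day 21. EDTA plasma was sampled predose and 1–120 h postdose on days 1 and 21. Analysis used SPE and HPLC. Noncompartmental AUClast, AUC∞ and Cmax were derived. A mixed-effects model (treatment fixed, subject random) gave back-transformed LS-mean ratios with 90% CI.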", "remark": "listed apart in the source"}, "[9]": {"conditions": "co-administered with bupropion vs vortioxetine alone"}, "[10]": {"conditions": "co-administered with fluconazole vs vortioxetine alone"}, "[11]": {"conditions": "co-administered with rifampicin vs vortioxetine alone"}, "[12]": {"conditions": "co-administered with ketoconazole vs vortioxetine alone"}}, "note": "Several values for one entry are separate records, joined by “and”; a condition that tells them apart may be missing. Identical values can stand only once. Like-named read-outs stand apart in the source and are kept apart here."}
{"smiles": "Br.Cc1ccc(Sc2ccccc2N2CCNCC2)c(C)c1", "note": "[Vortioxetine, 1-[2-(2,4-dimethylphenylsulfanyl)-phenyl]-piperazine-hydrobromide]", "values": [{"measurement": "inhibitory concentration/inhibition constant ratio ([I]/Ki)", "setting": "CYP2E1", "result": "≤ 0.024"}, {"measurement": "inhibitory concentration/inhibition constant ratio ([I]/Ki)", "setting": "CYP1A2", "result": "≤ 0.024"}, {"measurement": "Abnormal dreams", "setting": "[1]", "result": "2 (6.7) number of subjects (%)"}, {"measurement": "Agitation", "setting": "[1]", "result": "0 number of subjects (%)"}, {"measurement": "Anxiety", "setting": "[1]", "result": "0 number of subjects (%)"}, {"measurement": "Constipation", "setting": "[1]", "result": "3 (10.0) number of subjects (%)"}, {"measurement": "Dizziness", "setting": "[1]", "result": "1 (3.3) number of subjects (%)"}, {"measurement": "Dyspepsia", "setting": "[1]", "result": "1 (3.3) number of subjects (%)"}, {"measurement": "Fatigue", "setting": "[1]", "result": "1 (3.3) number of subjects (%)"}, {"measurement": "Headache", "setting": "[1]", "result": "4 (13.3) number of subjects (%)"}, {"measurement": "Hyperhidrosis", "setting": "[1]", "result": "0 number of subjects (%)"}, {"measurement": "Insomnia", "setting": "[1]", "result": "1 (3.3) number of subjects (%)"}, {"measurement": "Nausea", "setting": "[1]", "result": "9 (30.0) number of subjects (%)"}, {"measurement": "Oropharyngeal pain", "setting": "[1]", "result": "0 number of subjects (%)"}, {"measurement": "Palpitations", "setting": "[1]", "result": "2 (6.7) number of subjects (%)"}, {"measurement": "Somnolence", "setting": "[1]", "result": "0 number of subjects (%)"}, {"measurement": "Tremor", "setting": "[1]", "result": "0 number of subjects (%)"}, {"measurement": "URTI (upper respiratory tract infection)", "setting": "[1]", "result": "0 number of subjects (%)"}, {"measurement": "Vertigo", "setting": "[1]", "result": "0 number of subjects (%)"}, {"measurement": "Vomiting", "setting": "[1]", "result": "3 (10.0) number of subjects (%)"}, {"measurement": "inhibitory concentration/inhibition constant ratio ([I]/Ki)", "setting": "CYP2C8", "result": "≤ 0.024"}, {"measurement": "drug-related material excreted in the feces", "setting": "[2]", "result": "one-third"}, {"measurement": "drug-related material excreted in the urine", "setting": "[2]; primarily as Lu AA34443 and its glucuronide", "result": "two-thirds"}, {"measurement": "inhibitory concentration/inhibition constant ratio ([I]/Ki)", "setting": "CYP2C19", "result": "≤ 0.024"}, {"measurement": "inhibitory concentration/inhibition constant ratio ([I]/Ki)", "setting": "CYP2D6", "result": "≤ 0.024"}, {"measurement": "AUC", "setting": "[3]; human, plasma, 10 mg", "result": 243, "unit": "ng·h/mL"}, {"measurement": "Cmax", "setting": "[3]; human, plasma, 10 mg", "result": 13.8, "unit": "ng/mL"}, {"measurement": "AUC24 ratio (test/reference)", "setting": "[3]; with omeprazole vs alone", "result": 105.5, "unit": "%"}, {"measurement": "Cmax ratio (test/reference)", "setting": "[3]; with omeprazole vs alone", "result": 100.5, "unit": "%"}, {"measurement": "elimination half-life", "setting": "[4]", "result": 57, "unit": "h"}, {"measurement": "steady-state volume of distribution", "setting": "[4]", "result": "approximately 2600 L"}, {"measurement": "oral bioavailability", "setting": "[4]; independent of food", "result": 75, "unit": "%"}, {"measurement": "increase in exposure of vortioxetine", "setting": "[5]; bupropion added to vortioxetine", "result": "approximately 100%"}, {"measurement": "increase in vortioxetine AUC", "setting": "[5]; [9]", "result": 128, "unit": "%"}, {"measurement": "increase in vortioxetine Cmax", "setting": "[5]; [9]", "result": 114, "unit": "%"}, {"measurement": "AUC", "setting": "[5]; human, plasma, 10 mg", "result": 308, "unit": "ng·h/mL"}, {"measurement": "Cmax", "setting": "[5]; human, plasma, 10 mg", "result": 15.9, "unit": "ng/mL"}, {"measurement": "AUC24 ratio (test/reference)", "setting": "[5]; with bupropion vs alone", "result": 228.30, "unit": "%"}, {"measurement": "Cmax ratio (test/reference)", "setting": "[5]; with bupropion vs alone", "result": 213.57, "unit": "%"}, {"measurement": "inhibitory concentration/inhibition constant ratio ([I]/Ki)", "setting": "CYP3A4/5", "result": "≤ 0.024"}, {"measurement": "increase in vortioxetine AUC", "setting": "[6]; [10]", "result": 46, "unit": "%"}, {"measurement": "increase in vortioxetine Cmax", "setting": "[6]; [10]", "result": 15, "unit": "%"}, {"measurement": "AUC(0-t)", "setting": "[6]; human, plasma, 10 mg", "result": 222, "unit": "ng·h/mL"}, {"measurement": "Cmax", "setting": "[6]; human, plasma, 10 mg", "result": 4.52, "unit": "ng/mL"}, {"measurement": "AUClast ratio (test/reference)", "setting": "[6]; with fluconazole vs alone", "result": 146.17, "unit": "%"}, {"measurement": "Cmax ratio (test/reference)", "setting": "[6]; with fluconazole vs alone", "result": 114.64, "unit": "%"}, {"measurement": "in vitro net efflux ratio (P-gp substrate)", "setting": "P-glycoprotein (P-gp)", "result": "much lower than that of the P-gp substrate digoxin"}, {"measurement": "inhibitory concentration/inhibition constant ratio ([I]/Ki)", "setting": "CYP2A6", "result": "≤ 0.024"}, {"measurement": "decrease in vortioxetine AUC (exposure)", "setting": "[7]; [11]", "result": "72% and 72 to 77%"}, {"measurement": "decrease in vortioxetine Cmax", "setting": "[7]; [11]", "result": 51, "unit": "%"}, {"measurement": "AUC(0-t)", "setting": "[7]; human, plasma, 20 mg", "result": 438, "unit": "ng·h/mL"}, {"measurement": "Cmax", "setting": "[7]; human, plasma, 20 mg", "result": 8.92, "unit": "ng/mL"}, {"measurement": "AUClast ratio (test/reference)", "setting": "[7]; with rifampicin vs alone", "result": 27.74, "unit": "%"}, {"measurement": "Cmax ratio (test/reference)", "setting": "[7]; with rifampicin vs alone", "result": 49.11, "unit": "%"}, {"measurement": "inhibitory concentration/inhibition constant ratio ([I]/Ki)", "setting": "CYP2B6", "result": "≤ 0.024"}, {"measurement": "inhibitory concentration/inhibition constant ratio ([I]/Ki)", "setting": "CYP2C9", "result": "≤ 0.024"}, {"measurement": "increase in vortioxetine AUC", "setting": "[8]; [12]", "result": 30, "unit": "%"}, {"measurement": "increase in vortioxetine Cmax", "setting": "[8]; [12]", "result": 26, "unit": "%"}, {"measurement": "AUC(0-t)", "setting": "[8]; human, plasma, 10 mg", "result": 262, "unit": "ng·h/mL"}, {"measurement": "Cmax", "setting": "[8]; human, plasma, 10 mg", "result": 4.92, "unit": "ng/mL"}, {"measurement": "AUClast ratio (test/reference)", "setting": "[8]; with ketoconazole vs alone", "result": 130.48, "unit": "%"}, {"measurement": "Cmax ratio (test/reference)", "setting": "[8]; with ketoconazole vs alone", "result": 125.73, "unit": "%"}]}
